Active and inactive are the calls of the source. No cut-off for these calls is given here.
Experiments:
[1] = molecular target: T1, Sphingosine kinase 2 (Mus musculus) (UniProt Q9JIA7); assay: Inhibition of mouse recombinant SPHK2 expressed in baculovirus-infected Sf9 cells in presence of sphingosine
T1 sequence (whole entry): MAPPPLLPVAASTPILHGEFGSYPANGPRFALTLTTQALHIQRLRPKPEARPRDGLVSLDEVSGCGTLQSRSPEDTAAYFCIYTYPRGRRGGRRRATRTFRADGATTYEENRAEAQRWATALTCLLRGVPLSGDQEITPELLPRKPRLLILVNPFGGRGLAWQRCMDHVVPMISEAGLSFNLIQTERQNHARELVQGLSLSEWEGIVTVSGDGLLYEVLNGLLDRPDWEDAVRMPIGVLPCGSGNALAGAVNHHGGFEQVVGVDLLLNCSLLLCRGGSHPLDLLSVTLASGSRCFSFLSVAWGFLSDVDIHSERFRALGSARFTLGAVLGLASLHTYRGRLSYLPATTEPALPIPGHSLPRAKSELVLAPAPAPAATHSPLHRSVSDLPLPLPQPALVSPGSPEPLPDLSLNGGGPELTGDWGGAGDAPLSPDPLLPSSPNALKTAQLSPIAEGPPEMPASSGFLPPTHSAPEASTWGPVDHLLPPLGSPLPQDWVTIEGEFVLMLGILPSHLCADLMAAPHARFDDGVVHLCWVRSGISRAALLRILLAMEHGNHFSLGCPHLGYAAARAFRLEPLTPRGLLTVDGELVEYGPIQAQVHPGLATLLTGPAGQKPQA
How it was run: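 Enzyme source was a 10,000 × g supernatant of Sf9 cells infected for 72 h with baculovirus encoding mouse SphK2, using 2–3 μg protein per assay. Sphingosine phosphorylation conditions were as in an earlier report.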

[2] = molecular target: Sphingosine kinase 1 (Homo sapiens) (UniProt Q9NYA1); settings: Sf9
Sequence of Sphingosine kinase 1 (Homo sapiens) (Q9NYA1 whole entry): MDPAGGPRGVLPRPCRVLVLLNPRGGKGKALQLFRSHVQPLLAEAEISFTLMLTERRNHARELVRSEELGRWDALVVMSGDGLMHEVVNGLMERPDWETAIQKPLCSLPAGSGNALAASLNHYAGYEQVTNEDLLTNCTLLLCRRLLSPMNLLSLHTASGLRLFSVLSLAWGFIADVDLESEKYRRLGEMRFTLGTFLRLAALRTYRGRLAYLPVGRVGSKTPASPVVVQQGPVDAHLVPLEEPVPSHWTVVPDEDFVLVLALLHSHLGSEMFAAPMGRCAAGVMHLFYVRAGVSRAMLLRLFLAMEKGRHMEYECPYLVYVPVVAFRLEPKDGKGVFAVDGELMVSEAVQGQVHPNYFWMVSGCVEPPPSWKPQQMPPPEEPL

[3] = molecular target: T1, Sphingosine kinase 2 (Mus musculus); assay: Ratio of Ki to Km for mouse recombinant SPHK2 expressed in baculovirus-infected Sf9 cells
[4] = molecular target: Diacylglycerol kinase gamma (Homo sapiens) (UniProt P49619); assay: Inhibition of DAGgamma up to 100 uM
Sequence of Diacylglycerol kinase gamma (Homo sapiens) (P49619 whole entry): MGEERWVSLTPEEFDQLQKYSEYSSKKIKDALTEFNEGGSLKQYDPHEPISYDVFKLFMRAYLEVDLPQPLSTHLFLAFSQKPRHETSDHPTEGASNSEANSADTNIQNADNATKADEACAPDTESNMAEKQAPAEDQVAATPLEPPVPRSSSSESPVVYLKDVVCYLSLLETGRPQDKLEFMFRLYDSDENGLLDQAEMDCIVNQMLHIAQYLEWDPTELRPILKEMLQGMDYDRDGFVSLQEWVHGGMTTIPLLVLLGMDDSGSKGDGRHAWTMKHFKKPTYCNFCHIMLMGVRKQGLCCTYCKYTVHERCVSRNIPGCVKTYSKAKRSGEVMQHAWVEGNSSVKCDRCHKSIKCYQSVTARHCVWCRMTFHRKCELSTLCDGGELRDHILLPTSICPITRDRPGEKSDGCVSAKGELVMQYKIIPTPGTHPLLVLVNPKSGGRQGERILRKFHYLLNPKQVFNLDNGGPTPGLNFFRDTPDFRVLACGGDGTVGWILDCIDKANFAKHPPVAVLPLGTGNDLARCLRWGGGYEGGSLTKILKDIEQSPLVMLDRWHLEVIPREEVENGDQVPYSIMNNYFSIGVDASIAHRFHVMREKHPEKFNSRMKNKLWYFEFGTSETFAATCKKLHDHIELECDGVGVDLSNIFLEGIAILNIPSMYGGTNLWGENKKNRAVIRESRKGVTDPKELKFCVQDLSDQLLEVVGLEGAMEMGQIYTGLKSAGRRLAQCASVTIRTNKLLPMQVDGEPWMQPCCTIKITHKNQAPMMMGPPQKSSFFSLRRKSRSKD
How it was run: (§1)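 Recombinant diacylglycerol kinases (γ, δ1, ζ) tested with compound at concentrations up to 100 μM.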

[5] = molecular target: T2, Diacylglycerol kinase delta (Homo sapiens) (UniProt Q16760); assay: Inhibition of DAGdelta1 up to 100 uM; how it was run: as §1
T2 sequence (whole entry): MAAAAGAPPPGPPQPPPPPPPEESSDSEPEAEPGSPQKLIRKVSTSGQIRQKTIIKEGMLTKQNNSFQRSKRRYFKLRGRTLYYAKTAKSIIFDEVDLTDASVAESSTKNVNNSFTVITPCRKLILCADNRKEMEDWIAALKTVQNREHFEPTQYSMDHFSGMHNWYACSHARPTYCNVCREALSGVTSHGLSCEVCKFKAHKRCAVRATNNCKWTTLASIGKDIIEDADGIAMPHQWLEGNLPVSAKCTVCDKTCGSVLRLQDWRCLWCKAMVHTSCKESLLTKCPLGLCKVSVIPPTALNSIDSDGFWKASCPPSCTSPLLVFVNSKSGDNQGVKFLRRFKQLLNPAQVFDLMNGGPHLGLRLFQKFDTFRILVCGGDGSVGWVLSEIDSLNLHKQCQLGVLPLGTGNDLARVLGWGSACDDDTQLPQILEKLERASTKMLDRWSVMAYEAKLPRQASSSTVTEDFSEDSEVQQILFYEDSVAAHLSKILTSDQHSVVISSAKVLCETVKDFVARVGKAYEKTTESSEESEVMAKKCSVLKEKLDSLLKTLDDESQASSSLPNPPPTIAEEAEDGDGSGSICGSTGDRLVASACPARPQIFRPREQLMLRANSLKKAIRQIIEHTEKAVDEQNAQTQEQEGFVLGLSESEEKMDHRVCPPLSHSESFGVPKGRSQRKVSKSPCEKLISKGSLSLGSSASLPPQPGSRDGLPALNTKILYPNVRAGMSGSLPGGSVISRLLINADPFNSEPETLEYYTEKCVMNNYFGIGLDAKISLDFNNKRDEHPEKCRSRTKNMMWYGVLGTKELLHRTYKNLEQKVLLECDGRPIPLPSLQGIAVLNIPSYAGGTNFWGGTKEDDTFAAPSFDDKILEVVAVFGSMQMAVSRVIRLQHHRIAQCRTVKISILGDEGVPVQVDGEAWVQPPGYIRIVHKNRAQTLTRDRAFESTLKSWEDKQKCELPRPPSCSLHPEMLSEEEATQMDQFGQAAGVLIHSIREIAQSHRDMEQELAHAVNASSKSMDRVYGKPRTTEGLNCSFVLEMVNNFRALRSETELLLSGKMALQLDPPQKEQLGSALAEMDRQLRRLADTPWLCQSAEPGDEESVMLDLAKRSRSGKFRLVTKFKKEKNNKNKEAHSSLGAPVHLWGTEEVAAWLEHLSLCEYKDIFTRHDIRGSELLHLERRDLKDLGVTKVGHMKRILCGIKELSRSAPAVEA

[6] = molecular target: Protein kinase C alpha type (Homo sapiens) (UniProt P17252); assay: Inhibition of PKCalpha up to 10 uM
How it was run: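 Compound tested at protein kinase C α at concentrations up to 10 μM.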

[7] = tested on: VSMC; assay: Inhibition of FBS-induced SPHKk1 mRNA level in rat VSMC after 4 hrs by RT-PCR; assay type: functional
How it was run: (§2)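 Rat aortic VSMC stimulated with 10% FBS for 4 h. Total RNA extracted with Trizol and reverse-transcribed. Sphk1 and Sphk2 mRNA measured by quantitative real-time PCR and normalized to 18S rRNA, N=3.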

[8] = tested on: VSMC; assay: Inhibition of FBS-induced SPHKk2 mRNA level in rat VSMC after 4 hrs by RT-PCR; assay type: functional, cell-based; how it was run: as §2
[9] = molecular target: T3, Sphingosine kinase 2 (Rattus norvegicus) (UniProt A6JB73); assay: Inhibition of [32P]S1P/FBS-stimulated SPHK2 in rat VSMC after 12 hrs relative to control
T3 sequence (whole entry): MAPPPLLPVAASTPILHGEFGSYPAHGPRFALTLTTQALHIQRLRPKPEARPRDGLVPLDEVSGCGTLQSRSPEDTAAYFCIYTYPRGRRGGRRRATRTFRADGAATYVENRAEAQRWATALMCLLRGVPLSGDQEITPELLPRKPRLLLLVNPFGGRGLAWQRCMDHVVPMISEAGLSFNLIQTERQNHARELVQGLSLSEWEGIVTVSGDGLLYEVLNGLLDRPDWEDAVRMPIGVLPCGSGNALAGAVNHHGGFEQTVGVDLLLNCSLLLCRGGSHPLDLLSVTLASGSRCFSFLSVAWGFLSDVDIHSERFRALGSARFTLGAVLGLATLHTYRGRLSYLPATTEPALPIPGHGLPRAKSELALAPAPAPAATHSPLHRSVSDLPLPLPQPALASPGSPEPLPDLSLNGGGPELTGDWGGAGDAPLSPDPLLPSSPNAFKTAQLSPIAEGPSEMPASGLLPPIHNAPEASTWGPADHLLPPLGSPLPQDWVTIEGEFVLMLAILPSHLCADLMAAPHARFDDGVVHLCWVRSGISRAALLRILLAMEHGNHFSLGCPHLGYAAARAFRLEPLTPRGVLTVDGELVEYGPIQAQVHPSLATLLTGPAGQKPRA
How it was run: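 Rat aortic VSMC stimulated with 10% FBS for 0, 3, 6 and 12 h. SphK2 activity measured as [32P]-S1P formation, N=3.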

[10] = tested on: VSMC; assay: Inhibition of FBS-induced intracellular concentration of S1P in rat VSMC; assay type: functional, cell-based
[11] = Inhibition of FBS-induced cell proliferation of rat VSMC after 24 hrs by BrdU incorporation assay; assay type: functional, cell-based
How it was run: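 Rat aortic VSMC pretreated with compound for 30 min, then stimulated with 10% FBS for 24 h. Proliferation measured by BrdU incorporation (10 μM BrdU) using an immuno-absorbance read-out, dose-response, N=6.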

[12] = Cytotoxicity against rat VSMC assessed as cell viability at 0.1 to 100 uM; assay type: cell-based; settings: in the assay text read “0.001 to 100 uM” for “0.1 to 100 uM”
How it was run: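 Rat aortic vascular smooth muscle cells, cultured in vitro, exposed to compound across 0.001–100 μM. Cytotoxic response read with the MultiTox-Fluor fluorescence assay, using 20 μM cyclosporine A as reference, N=3.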

[13] = tested on: VSMC; assay: Inhibition of serum-induced cell proliferation of rat VSMC
[14] = Cytotoxicity against rat VSMC assessed as cell viability at 10 uM by microscopical analysis

| Ki [1] [µM] | Ki [2] [µM] | Ratio [3] | Structure (SMILES) | further results |
| --- | --- | --- | --- | --- |
| > 100 | > 100 | > 20 | CCCCCCCCc1ccc(C(=O)N[C@@H](C)C(=O)O)cc1 | – |
| > 100 | 30 | > 20 | CCCCCCCCCCCCCCCCc1ccc(NC(=O)C2(C(=N)N)CC2)cc1 | – |
| 4 | 3 | 0.8 | CCCCCCCCCCc1ccc(NC(=O)C2(C(=N)N)CC2)cc1 | – |
| > 100 | > 100 | > 20 | CCCCCCCCc1ccc(C(=O)N[C@@H](C)C(N)=O)cc1 | – |
| 32 | 10 | 6.4 | CCCCCCCCCCCCCCc1ccc(C(=O)NC2(C(=N)N)CC2)cc1 | – |
| 23 | 25 | 4.6 | CCCCCCCCc1ccc(C(=O)NC2(C(=N)N)CC2)cc1 | – |
| 0.5 | 0.2 | 0.1 | CCCCCCCCCCCCc1ccc(C(=O)NC2(C(=N)N)CC2)cc1 | inhibition [4]: inactive; inhibition [5]: inactive; inhibition [6]: inactive |
| 4 | 5 | 0.8 | CCCCCCCCCCc1ccc(C(=O)NC2(C(=N)N)CC2)cc1 | – |
| 25 | > 100 | 5 | CCCCCCCCc1ccc(C(=O)N[C@H](C)C(=N)N)cc1 | – |
| 10 | 36 | 2 | CCCCCCCCCCCCCCCCc1ccc(C(=O)NC2(C(=N)N)CC2)cc1 | – |
| > 100 | 8.4 | > 20 | CCCCCCCCCCCCCCc1ccc(NC(=O)C2(C(=N)N)CC2)cc1 | – |
| 20 | 55 | 4 | CCCCCCCCc1ccc(C(=O)N[C@@H](C)C(=N)N)cc1.Cl | inhibition [7]: inactive; inhibition [8]: inactive; inhibition [9]: inactive; inhibition [10]: Active; EC50 [11]: 10 µM; Activity [12]: Non-toxic; inhibition [13]: Active; Activity [14]: Non-toxic |
| 60 | > 100 | 12 | CCCCCCCCc1ccc(C(=O)NCC(=N)N)cc1 | – |
| 6 | 0.3 | 1.2 | CCCCCCCCCCCCc1ccc(NC(=O)C2(C(=N)N)CC2)cc1 | inhibition [4]: inactive; inhibition [5]: inactive; inhibition [6]: inactive |

From ChEMBL document CHEMBL1156306, “Discovery, biological evaluation, and structure-activity relationship of amidine based sphingosine kinase inhibitors” (J Med Chem, 2010)
